Drug uptake and EC50 data for 2 molecules are collected here from ChEMBL document CHEMBL1671639, “Sitamaquine sensitivity in Leishmania species is not mediated by drug accumulation in acidocalcisomes” (Antimicrob Agents Chemother, 2008).

Broadly, the EC50 is the concentration at which the effect is half-maximal. High values mean a need for much substance, low ones an effect from little substance.

In data set [1] the test system is Leishmania major. Briefly: Drug uptake in Leishmania major MHOM/JL/80/Friedlin AP3delta-null mutant at 5 uM for 15 mins by liquid scintillation counting. The class given is ADME, organism-based. To be noted: in vivo, 0.25 h. In outline: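 Promastigotes from 48-h cultures were washed in PBS and resuspended at 2 × 10^7/ml in HEPES-buffered saline, pH 7. They were exposed to 5 μM [14C]sitamaquine for 15 min, chilled on ice, then washed 10 min on ice in PBS with 100 μM unlabelled sitamaquine and twice more in PBS. Pellets were lysed in 1% Triton X-100. Scintillation counts were normalised to Bradford protein.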

Data set [2] deals with Leishmania major. Kind of data set: Drug uptake in AP3-complemented Leishmania major MHOM/JL/80/Friedlin at 5 uM for 15 mins by liquid scintillation counting. The class given is ADME, organism-based. To be noted: in vivo, 0.25 h. The method, boiled down: (§1)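 PBS-washed parasites at 2 × 10^7/ml in HBS (pH 7) were incubated with 5 μM [14C]sitamaquine for 15 min at 28°C or 4°C. Washing was 10 min on ice in PBS or PBS with 100 μM unlabeled sitamaquine, then twice in PBS. Cell-associated radioactivity in 1% Triton X-100 lysates was counted by liquid scintillation and related to Bradford protein.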

For data set [3], the system named is Leishmania major. Kind of data set: Antiparasitic activity against amastigotes of delta-null mutant Leishmania major AP3 after 3 days by Alamar blue assay. To be noted: AP3, 72 h. In kind it is functional, organism-based. (The colour change of resazurin is a common sign of viable cells or microbes.)
For data set [4], the system named is Leishmania donovani. Kind of data set: Drug uptake in 1 mM N-ethylmaleimde pretreated Leishmania donovani at 5 uM after 15 mins by liquid scintillation counting. Particulars: in vivo, 0.25 h; call rule not given here. In kind it is ADME, organism-based. In outline: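 Parasites were treated with 1 mM NEM for 15 min on ice, then resuspended in fresh HBS. Cells at 2 × 10^7/ml were given 5 μM [14C]sitamaquine for 15 min at 28°C. Washing was 10 min on ice in PBS with 100 μM sitamaquine, then twice in PBS. Lysates in 1% Triton X-100 were read by scintillation counting, with Bradford protein.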

The subject of data set [5] is Leishmania major. Kind of data set: Antiparasitic activity against wild type amastigotes of Leishmania major AP3-complemented after 3 days by Alamar blue assay. To be noted: 72 h. The class given is functional, organism-based.
Data set [6] deals with Leishmania tropica. Kind of data set: Antiparasitic activity against Leishmania tropica MHOM/SU/60/LCR-L39 after 3 days by Alamar blue assay. The class given is functional, organism-based. Particulars: MHOM/SU/60/LCR-L39, 72 h. In outline: (§2)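 Promastigotes grown at 28°C in RPMI 1640-modified medium with 20% heat-inactivated FBS and harvested after 48 h of growth. Exposed to increasing sitamaquine concentrations for 72 h at 28°C. Growth read by Alamar Blue fluorescence (excitation 530 nm, emission 585 nm). EC50 taken as the concentration giving 50% growth inhibition. Run three times in duplicate.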

Data set [7] deals with Leishmania donovani. Kind of data set: Drug uptake in Leishmania donovani MHOM/ET/67/L82 assessed as reduction in fluorescence of LysoTracker Green by Flow cytometry analysis. The class given is ADME, organism-based. Particulars: in vivo. The method, boiled down: (§3)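 Promastigotes at 4 × 10^6 cells/ml were loaded with 100 nM LysoTracker Green DND-26 in HBS for 10 min at 28°C. They were then exposed to 1, 10 or 30 μM sitamaquine for 15 min at 28°C, washed and resuspended in PBS. Flow cytometry used 488 nm excitation and 515–545 nm emission after gating out dead cells and debris. Signal expressed as % of untreated.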
(In flow cytometry, cells or beads pass a laser one at a time.)

In data set [8] the test system is Leishmania donovani. Kind of data set: Drug uptake in Leishmania donovani at 10 uM for 10 mins by flow cytometry in presence of 20 mM NH4Cl acidic organelles alkalinization inducer. The class given is ADME, organism-based. Particulars: in vivo.
In data set [9] the test system is Leishmania donovani. Kind of data set: Antiparasitic activity against Leishmania donovani MHOM/ET/67/L82 after 3 days by Alamar blue assay. To be noted: MHOM/ET/67/L82, 72 h. In kind it is functional, organism-based. The method, boiled down:
as §2

Data set [10] has as its system Leishmania infantum. Briefly: Antiparasitic activity against Leishmania infantum MHOM/ES/1993/BCN-99 after 3 days by Alamar blue assay. The class given is functional, organism-based. To be noted: MHOM/ES/1993/BCN-99, 72 h. The method, boiled down:
as §2

Data set [11] has as its system Leishmania mexicana. Briefly: Antiparasitic activity against Leishmania mexicana M9012 after 3 days by Alamar blue assay. In kind it is functional, organism-based. Particulars: M9012, 72 h. The method, boiled down:
as §2

In data set [12] the test system is Leishmania sp. Kind of data set: Antiparasitic activity against promastigotes of Leishmania sp. after 3 days by Alamar blue assay. The class given is functional, organism-based. Particulars: 72 h. The method, boiled down: as §2
The test system of data set [13] is Leishmania tropica. Briefly: Drug uptake in Leishmania tropica MHOM/SU/60/LCR-L39 assessed as reduction in fluorescence of LysoTracker Green by Flow cytometry analysis. In kind it is ADME, organism-based. To be noted: in vivo. In outline: as §3
The subject of data set [14] is Leishmania donovani. Kind of data set: Drug uptake in Leishmania donovani at 5 uM after 15 mins at 4 degC by liquid scintillation counting. In kind it is ADME, organism-based. Particulars: in vivo, 0.25 h. The method, boiled down: as §1
Data set [15] concerns Leishmania tropica. Kind of data set: Drug uptake in Leishmania tropica MHOM/SU/74/SAF-K27 assessed as reduction in fluorescence of LysoTracker Green by Flow cytometry analysis. In kind it is ADME, organism-based. Particulars: in vivo. In outline: as §3
Data set [16] deals with Leishmania donovani. Kind of data set: Drug uptake in Leishmania donovani at 10 uM for 10 mins by flow cytometry in presence of nigericin. The class given is ADME, organism-based. Particulars: in vivo.
Data set [17] concerns Leishmania donovani. Kind of data set: Drug uptake in Leishmania donovani at 5 uM after 15 mins at 28 degC by liquid scintillation counting. In kind it is ADME, organism-based. To be noted: in vivo, 0.25 h. In outline:
as §1

Data set [18] concerns Leishmania donovani. Briefly: Drug uptake in Leishmania donovani at 5 uM after 15 mins at pH 8 by liquid scintillation counting. In kind it is ADME, organism-based. To be noted: in vivo, pH 8, 0.25 h. In outline:
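Parasites were incubated at 28°C with [14C]sitamaquine in HBS adjusted to various pHs, up to pH 8. Cells were chilled, then washed 10 min on ice in PBS with 100 μM sitamaquine and twice in PBS. Uptake was quantified by liquid scintillation counting of Triton X-100 lysates, with Bradford protein. Means of three independent experiments.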

Data set [19] relates to Leishmania donovani. Briefly: Drug uptake in Leishmania donovani at 10 uM for 10 mins by flow cytometry in presence of ionophores monensin. The class given is ADME, organism-based. Particulars: in vivo.
For data set [20], the system named is Leishmania braziliensis. Briefly: Antiparasitic activity against Leishmania braziliensis MHOM/PE/03/LH2419 after 3 days by Alamar blue assay. In kind it is functional, organism-based. Particulars: MHOM/PE/03/LH2419, 72 h. The method, boiled down:
as §2

Data set [21] relates to Leishmania donovani. Briefly: Drug uptake in Leishmania donovani MHOM/IN/80/DD8 assessed as reduction in fluorescence of LysoTracker Green by Flow cytometry analysis. To be noted: in vivo. The class given is ADME, organism-based. The method, boiled down:
as §3

`CCN(CC)CCCCCCNc1cc(O[14CH3])cc2c(C)ccnc12.Cl.Cl`: the Drug uptake result is recorded as “Not Active” in [1], “Active” in data set [2] and “Active” in [4]. Moreover, the EC50 came to 3.9 µM in data set [3] and 4.3 µM in data set [5].
Turning to `CCN(CC)CCCCCCNc1cc(OC)cc2c(C)ccnc12.Cl.Cl`, the EC50 in data set [6] was determined as 9.5 µM; in data set [9] it was 9.5 µM; in data set [10], 9.5 µM; in data set [11] it was 9.5 µM; in [12], 5.7 µM; in data set [20], 9.5 µM. Besides, the Drug uptake entry is listed as “Active” in data set [7]; “Not Active” in data set [8]; “Active” in data set [13]; “Active” in data set [14]; “Active” in data set [15]; “Not Active” in data set [16]. Further, the Drug uptake entry in data set [17] is reported as “Active”; in data set [18], “Active”; in data set [19] it was “Not Active”; in data set [21] it was “Active”.
